How the values were obtained:
[1] = target: T1, Myelin-associated glycoprotein (Homo sapiens) (UniProt P20916); assay: Inhibition of MAG N-terminal three domains expressed in CHO cells relative to Gal-beta-(1-3)-GalNAc-OSE; type: cell-based
T1 sequence (whole entry): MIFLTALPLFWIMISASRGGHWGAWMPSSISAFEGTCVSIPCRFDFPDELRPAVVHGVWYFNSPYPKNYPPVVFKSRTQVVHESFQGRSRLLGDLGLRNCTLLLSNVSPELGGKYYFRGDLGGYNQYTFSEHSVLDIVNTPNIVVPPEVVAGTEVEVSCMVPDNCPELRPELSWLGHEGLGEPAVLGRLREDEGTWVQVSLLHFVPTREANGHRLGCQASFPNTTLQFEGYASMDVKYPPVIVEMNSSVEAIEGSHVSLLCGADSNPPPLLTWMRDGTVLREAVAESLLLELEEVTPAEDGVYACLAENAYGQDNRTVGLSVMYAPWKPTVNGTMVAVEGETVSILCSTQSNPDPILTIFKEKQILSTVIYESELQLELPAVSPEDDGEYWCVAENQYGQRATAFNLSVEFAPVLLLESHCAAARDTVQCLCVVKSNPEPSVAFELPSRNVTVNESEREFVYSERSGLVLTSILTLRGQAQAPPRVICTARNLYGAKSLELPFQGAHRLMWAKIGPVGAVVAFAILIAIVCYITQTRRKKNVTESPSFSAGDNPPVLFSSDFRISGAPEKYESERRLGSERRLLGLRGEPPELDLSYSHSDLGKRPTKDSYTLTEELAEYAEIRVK
Summary of the method: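 Fc-MAG_d1–3 fusion (N-terminal three MAG domains plus human IgG Fc) was expressed in CHO cells and protein A-agarose purified, then precomplexed with alkaline phosphatase-labelled anti-Fc antibody. It was added to plates with immobilized Neu5Ac plus inhibitor, incubated overnight at 4 °C, and washed. Bound protein was read as initial rate of fluorescein release from fluorescein diphosphate. IC50 was taken from at least eight concentrations.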

[2] = target: T1, Myelin-associated glycoprotein (Homo sapiens); assay: Inhibition of MAG N-terminal three domains expressed in CHO cells at 20 mM

| Activity [1] | inhibition [2] | Structure (SMILES) |
| --- | --- | --- |
| 690 | – | CC(=O)N[C@H]1[C@H]([C@@H](O)[C@H](O)CNC(=O)c2ccccc2)O[C@@](OCc2ccccc2)(C(=O)O)C[C@@H]1O |
| 806 | – | CC(=O)N[C@@H]1[C@@H]([C@@H](O)[C@H](O)CNC(=O)c2ccc(C)cc2)O[C@@](OCc2ccccc2)(C(=O)O)C[C@@H]1O |
| 75 | – | CC(=O)N[C@H]1[C@@H]([C@H](O)[C@H](O)CNC(=O)c2ccccc2-c2ccccc2)O[C@@](OCc2ccccc2)(C(=O)O)C[C@@H]1O |
| 207 | – | CC(=O)N[C@H]1[C@H]([C@@H](O)[C@H](O)CNC(=O)c2ccc(C(F)(F)F)cc2)O[C@@](OCc2ccccc2)(C(=O)O)C[C@@H]1O |
| 483 | – | CC(=O)N[C@H]1[C@H]([C@@H](O)[C@H](O)CNC(=O)c2cccc(Cl)c2)O[C@@](OCc2ccccc2)(C(=O)O)C[C@@H]1O |
| 12 | – | CCCCCC(=O)NC[C@@H](O)[C@H](O)[C@@H]1O[C@@](OCc2ccccc2)(C(=O)O)C[C@H](O)[C@H]1NC(C)=O |
| 0.62 | – | CC(=O)N[C@H]1[C@H]([C@@H](O)[C@H](O)CO)O[C@@](OCc2ccccc2)(C(=O)O)C[C@@H]1O |
| 6.7 | – | CC(=O)N[C@H]1[C@H]([C@@H](O)[C@H](O)CNC(=O)c2cc(=O)[nH]c(=O)[nH]2)O[C@@](OCc2ccccc2)(C(=O)O)C[C@@H]1O |

The next lines start with the compound.

| Structure (SMILES) | Activity [1] | inhibition [2] |
| --- | --- | --- |
| CC(=O)N[C@H]1[C@H]([C@@H](O)[C@H](O)CNC(=O)c2ccc(Cl)cc2Cl)O[C@@](OCc2ccccc2)(C(=O)O)C[C@@H]1O | 35 | – |
| CCCCCCCCCC(=O)NC[C@@H](O)[C@H](O)[C@@H]1O[C@@](OCc2ccccc2)(C(=O)O)C[C@H](O)[C@H]1NC(C)=O | 12 | – |
| CC(=O)N[C@H]1[C@H]([C@@H](O)[C@H](O)CNC(=O)c2ccc(Cl)cc2)O[C@@](OCc2ccccc2)(C(=O)O)C[C@@H]1O | 1070 | – |
| CC(=O)N[C@H]1[C@H]([C@@H](O)[C@H](O)CO)O[C@](OCc2ccccc2)(C(=O)O)C[C@@H]1O | – | < 50% |
| CCCC(=O)NC[C@@H](O)[C@H](O)[C@@H]1O[C@@](OCc2ccccc2)(C(=O)O)C[C@H](O)[C@H]1NC(C)=O | 8.6 | – |
| CC(=O)N[C@H]1[C@@H]([C@H](O)[C@H](O)CNC(=O)c2ccc(-c3ccccc3)cc2)O[C@@](OCc2ccccc2)(C(=O)O)C[C@@H]1O | 191 | – |
| CC(=O)N[C@H]1[C@H]([C@@H](O)[C@H](O)CNC(=O)c2ccc(Cl)c(Cl)c2)O[C@@](OCc2ccccc2)(C(=O)O)C[C@@H]1O | 690 | – |
| COc1ccc(C(=O)NC[C@@H](O)[C@H](O)[C@@H]2O[C@@](OCc3ccccc3)(C(=O)O)C[C@H](O)[C@H]2NC(C)=O)cc1 | 290 | – |
| CC(=O)N[C@H]1[C@H]([C@@H](O)[C@H](O)CN=[N+]=[N-])O[C@@](OCc2ccccc2)(C(=O)O)C[C@@H]1O | 0.05 | – |
| CC(=O)N[C@H]1[C@H]([C@@H](O)[C@H](O)CNC(=O)c2ccc([N+](=O)[O-])cc2)O[C@@](OCc2ccccc2)(C(=O)O)C[C@@H]1O | 414 | – |
| CC(=O)N[C@H]1[C@H]([C@@H](O)[C@H](O)COCc2ccccc2)O[C@@](OCc2ccccc2)(C(=O)O)C[C@@H]1O | 2.8 | – |
